APP 5'UTR act – activates APP 5'UTR luciferase reporter | SH-SY5Y APP 5'UTR luciferase reporter, luminescence; zero percent = DMSO vehicle wells | 190,000 compounds, 1% hits | activation, % at 2 µM;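 active means activation above a set limit, based on mean plus 3 SD of controls, cut at about 140% in these data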
C8 TRAIL sens – sensitizes caspase-8 expressing cells to TRAIL | 360,000 compounds, 1% hits | inhibition (viability loss, TRAIL sensitization), % at 10 µM | NB7+C8 cells + TRAIL, ATPlite viability luminescence;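 active means compounds causing at least 50% loss of cell viability in the single-dose screen, relative to plate controls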
NF-kB neuron act – compounds increasing NF-kB expression in human neuronal cells; NF-kB reporter expression; active compounds read high; fold change at 12.5 µM; 190,000 compounds, 1.6% hits; AID 1239; in the data active means fold change above about 3.3
FLuc inhib CS – inhibits firefly luciferase, flagging false hits in luciferase inhibition screens. P08659. ATPLite firefly luciferase biochemical luminescence, 10 min. inhibition, % at 10 µM. 200,000 compounds, 1.5% hits;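 active means inhibition above about 50% when tested at 10 µM, limit read from the data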
Target sequence (P08659 whole entry, looked up): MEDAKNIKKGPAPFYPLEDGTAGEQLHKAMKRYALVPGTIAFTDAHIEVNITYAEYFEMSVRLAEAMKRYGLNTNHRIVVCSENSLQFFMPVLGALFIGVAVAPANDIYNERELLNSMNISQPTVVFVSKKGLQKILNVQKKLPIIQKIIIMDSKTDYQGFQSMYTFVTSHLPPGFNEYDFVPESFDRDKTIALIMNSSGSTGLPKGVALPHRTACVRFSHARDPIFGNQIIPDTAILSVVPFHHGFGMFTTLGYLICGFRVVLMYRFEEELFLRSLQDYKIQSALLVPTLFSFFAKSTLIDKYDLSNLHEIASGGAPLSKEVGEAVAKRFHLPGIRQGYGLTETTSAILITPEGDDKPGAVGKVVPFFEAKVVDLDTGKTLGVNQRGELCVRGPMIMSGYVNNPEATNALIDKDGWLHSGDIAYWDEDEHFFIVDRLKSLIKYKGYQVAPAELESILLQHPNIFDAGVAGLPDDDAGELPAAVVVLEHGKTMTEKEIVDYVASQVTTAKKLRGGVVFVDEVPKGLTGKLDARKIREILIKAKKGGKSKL
FLuc stim CS – firefly luciferase counter-screen for stimulation assays; P08659; ATPlite luciferase biochemical, luminescence, 10 min; 0 = ATP-free wells, 1 = DMSO control; activation factor at 10 µM; 200,000 tested, under 10 active;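 active means luciferase activation factor, scaled between plate controls, of at least 2 with compound at 10 µM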
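Material: Luciferase/luciferin reagent mix; Doses: test compounds dosed from 2 mM stocks in 100% DMSO; Schedule: 10 min incubation after luciferase reagent addition, room temperature; Measured by: luminescence from luciferase reaction; Read-out: luminescence gain marking luciferase activators.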
PPC-1+TRAIL kill – kills PPC-1 cancer cells in the presence of TRAIL; cell killing (% activity), % at 4 µM or 5 µM; 220,000 compounds, 0.41% hits; PPC-1 cells + TRAIL, ATPLite viability luminescence;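 active means cell killing above 50% in the first pass at 4 µM, then a duplicate retest at 5 µM averaging 50% or more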;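 further: plate controls were cells with TRAIL plus DMSO for no effect and medium-only wells lacking cells for full effect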
Active calls of the source: *; / = no result given. Shown are actives, neighbours in structure and some others; about 2.2% of the full set was active somewhere.

SMILES	APP 5'UTR act	C8 TRAIL sens	NF-kB neuron act	FLuc inhib CS	FLuc stim CS	PPC-1+TRAIL kill
C(=N\Nc1ccccn1)/c1ccc(N2CCOCC2)cc1	115.2	17.7	4.52*	74.3*	0.3	10.0
Cc1cc(/C=C2/C(=N)N3C(=NC2=O)SN=C3S(C)(=O)=O)c(C)n1-c1ccc(F)cc1	35.6	38.1	1.87	69.5*	0.3	9.2
CCc1ccc(NC(=O)c2noc3c2CCC3)cc1	143.8*	27.6	3.4*	63.8*	0.4	4.0
Cc1ccn2c(c1)nc(=S)n2C(=O)c1ccccc1	189.3*	89.1*	1.13	95.5*	0	82.4*
Cc1cccc(/C(N)=N/OC(=O)c2ccc(Cl)cc2Cl)c1	139.2*	62.3*	2.22	89.9*	0.1	45.6
CC(=O)c1c(C)[nH]c(C(=O)NCCc2ccccc2)c1C	131.4	13.5	3.44*	30.4	0.7	29.4
Clc1nc(-c2ccccn2)nc2scc(-c3ccccc3)c12	113.2	46.1	3.31*	96.6*	0	71.5*
Cn1cc([N+](=O)[O-])c(C(=O)Nc2ccc(C(=O)N3CCCCC3)cc2)n1	-20.9	14.4	1.04	-3.2	1	-0.8
CCc1nc2ccccc2c(=O)n1/N=C/c1ccc(Cl)cc1	/	12.7	/	/	/	/
CCOc1ccc(N/C(C)=C/C(=O)c2ccc3c(c2)OCCO3)cc1	/	1.7	/	/	/	5.9
COc1ccc2c(c1OC)C(=O)N1c3ccccc3SC21 (stereo unspecified)	79.3	26.6	1.96	53.8*	0.5	5.2
O=C(Nc1nc2cc3c(cc2s1)OCCO3)c1ccco1	/	88.3*	/	/	/	/
CCn1c(-c2cc(-c3ccc(C)cc3)nc3ccccc23)n[nH]c1=S	13.2	6.2	1.46	32.2	0.7	18.9
COc1cccc(/C=N\NC(=O)Cn2nnc3ccccc32)c1O	-0.1	32.8	3.3*	7.7	0.9	11.4
CC(=O)c1ccc(NC(=O)Nc2ccc(Cl)cc2)cc1	165.6*	8.7	3.62*	2.6	1	17.0
CC(C)CN(C(=O)c1ccc(Br)o1)C1CCS(=O)(=O)C1 (stereo unspecified)	/	0.6	/	/	/	/
Cc1c(C(=O)O)cnc2cc(-c3ccc(Cl)cc3)nn12	0.5	33.9	2.18	56.4*	0.4	3.8
Nc1ccc2nc(-c3ccc(Cl)cc3)[nH]c2c1	60.6	27.8	8.49*	75.3*	0.2	45.2
O=C(N/N=C/c1ccco1)c1cccc(N2CCCC2=O)c1	16.6	6.1	1.58	52.4*	0.5	-7.1
COc1ccc2nc(NC(=O)Nc3ccccc3)sc2c1	189.2*	59.3*	9.05*	70.2*	0.3	33.1
COc1ccc(-n2ncc3c(N4CCC(C)CC4)ncnc32)cc1	/	45.2	/	/	/	/
Cc1cc(C(=O)COC(=O)c2ccc3c(c2)NC(=O)CS3)c(C)n1CC1CCCO1 (stereo unspecified)	-15.4	16.7	0.7	12.6	0.9	16.8
Cc1ccc(C(=O)CCNc2ccc(F)c(Cl)c2)o1	31.3	8.6	5.36*	-3.2	1	6.3
N#Cc1c(NCCN)nc(NCc2ccccc2)c2c1CCN(Cc1ccccc1)C2	5.8	-17.4	/	1.8	1	11.7
O=C(Nc1ccc2c(c1)OCCO2)c1ccc(Br)s1	198.5*	74.0*	11*	86.3*	0.1	60.5*
SMILES	APP 5'UTR act	C8 TRAIL sens	NF-kB neuron act	FLuc inhib CS	FLuc stim CS	PPC-1+TRAIL kill
O=C(/C=C/c1ccccc1)Nc1ccc2c(c1)OCCO2	151.8*	74.7*	3.45*	94.0*	0.1	/
c1cncc(-c2nc3cc(Cc4ccc5oc(-c6cccnc6)nc5c4)ccc3o2)c1	/	/	/	-4.7	1	-31.0
O=C(O)c1ccc(/C=N/Nc2nc3ccccc3[nH]2)cc1	/	-4.9	/	/	/	-4.2
CC(=O)NC(C)(c1ccccc1)c1nc(-c2cncnc2)cs1 (stereo unspecified)	/	8.3	/	/	/	/
COc1cccc2cc(-c3nc4ccccc4[nH]3)c(=O)oc12	/	54.3*	/	/	/	/
O=C(CCCCCCC(=O)c1ccccc1)c1ccccc1	-0.9	-6.3	0.95	-6.3	1.1	13.5
COc1cccc(CNC(=O)CSc2nc3ccc(C)cc3[nH]2)c1	/	-3.3	/	/	/	/
CCOC(=O)c1ccc2nc(NC(=O)c3cccs3)sc2c1	57.7	30.1	6.99*	43.1	0.6	35.3
CC1CCCN(S(=O)(=O)c2ccc(S(=O)(=O)N3CCC4(CC3)OCCO4)cc2)C1 (stereo unspecified)	-4.7	1.8	1.28	-3.6	1	3.4
COc1cc2c(cc1OC)-c1nnc(C)n1C1(CCCC1)C2	-6.0	-6.6	1.05	-4.5	1	0.5
O=C1c2ccccc2C(=O)C1c1ccc(Cl)cc1	/	-23.5	/	/	/	/
COc1ccccc1S(=O)(=O)N[C@@H]1CC[C@@H](CCn2cc(C3CC3)nn2)O[C@@H]1CO	/	-2.3	/	/	/	/
Cc1ccc(/C(N)=N/OC(=O)c2cccc(F)c2)cc1	15.1	85.0*	4.59*	61.0*	0.4	27.8
Cc1cc(NC2CCCCC2)n2c(n1)nc1ccccc12	8.1	1.5	5.42*	-2.3	1	4.4
C/C(=N/NC(=O)c1ccc2c(c1)OCO2)c1cccc(NC(=O)C(C)(C)C)c1	-2.2	34.0	1.49	52.9*	0.5	21.3
CC1=C(C(=O)OCCBr)C(c2cccc3ccccc23)NC(=O)N1 (stereo unspecified)	/	-4.6	/	/	/	/
CCOc1ccc(-c2nc(-c3cccnc3)no2)cc1	129.3	57.6*	6.79*	71.0*	0.3	32.4
COc1cccc(NC(=O)c2oc3ccccc3c2NC(=O)c2ccc3c(c2)OCO3)c1	36.0	31.1	0.57	40.3	0.6	32.4
CCCCSCCCNC(=O)CCCN1C(=O)c2ccccc2Sc2ncccc21	/	-4.8	/	/	/	/
COc1ccc(NC(=O)/C(C#N)=C/c2ccc(-c3ccc(Cl)c(C(=O)O)c3)o2)cc1	/	60.2*	/	/	/	/
CCOc1ccccc1C(=O)NCC(=O)NNC(=O)c1cccc(S(=O)(=O)Nc2ccc(OC)cc2)c1	/	-0.3	/	/	/	/
CCC(C)c1ccc(S(=O)(=O)N2CCN(C(=O)CN3C(=O)NC(C)(C4CC4)C3=O)CC2)cc1 (stereo unspecified)	/	-9.4	/	/	/	/
COc1ccc(N=C(C)C2=C(O)c3ccccc3C2=O)cc1	206.1*	69.7*	5.43*	81.4*	0.2	63.4*
N/C(=N\OC(=O)c1cccs1)C1(c2ccc(Cl)cc2Cl)CC1	/	-1.3	/	/	/	15.4
COc1ccc(NC(=O)c2ccc(-c3ccc(OC)cc3)s2)cc1	38.9	-4.5	1.17	-4.4	1	11.5
SMILES	APP 5'UTR act	C8 TRAIL sens	NF-kB neuron act	FLuc inhib CS	FLuc stim CS	PPC-1+TRAIL kill
CCNc1nc(SC)nc(N(C#N)CC(=O)OC)n1	23.0	5.8	1.11	-5.1	1.1	9.4
CC1=NNC(=O)/C1=C\c1cn(-c2ccccc2)nc1-c1ccccc1	-15.7	63.0*	1.06	-4.2	1	42.3
O=C(Nc1ccc(Cl)cc1)C(c1ccccc1)N(CCO)CCO (stereo unspecified)	9.7	8.8	4.26*	1.4	1	24.7
N/C(=N\OC(=O)c1cccc2ccccc12)c1cccc([N+](=O)[O-])c1	17.6	15.1	1.36	2.0	1	2.1
Cc1ccc(-c2cnc3cccnn23)cc1F	/	11.3	/	/	/	/
N#C/C(=C\c1cc(Cl)cc(Cl)c1O)C(=O)NC1CCCCC1	-9.7	54.1*	1.31	-9.7	1.1	9.7

High-throughput results from PubChem BioAssay.
